According to ChEMBL document CHEMBL2176927 (J Med Chem, 2012):
Activity calls are given as the source filed them. The calls are words filed in the database; no cut-off is given here.

Experiments:
Mus musculus [1] = assay: Toxicity in human PC3 cells xenografted mouse assessed as reduction of body weight at 100 mg/kg, po qd for 14 days; format: organism-based, PC-3; set-up: dose 100 mg/kg, route oral; scale not given: the % may be the effect or the level left; settings: in vivo, 336 h
How it was run: (§1)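 Female NCR.nude mice implanted s.c. in right hind flank with NCI-PC3 cells (5 × 10^6 in Hank's balanced salt solution). Dosing started QD at average tumor volume 200 mm3, 5 mice per group. Body weight recorded twice weekly; 10% body weight loss was the limit for tolerated doses, and mice were euthanized at 20% loss or tumor volume 2000 mm3.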

PC-3 [2] = assay: Antitumor activity against human PC3 cells xenografted mouse assessed as tumor growth inhibition at 6.25 to 100 mg/kg, po qd for 14 days; format: functional, organism-based
How it was run: (§2)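 Female NCR.nude mice with subcutaneous NCI-PC3 flank tumours, dosed orally once daily (or twice daily at the same daily total) for 14 days from a mean tumour volume of 200 mm3; 5 mice/group. Caliper volume is (L x W x W)/2, measured twice weekly.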

Mus musculus [3] = assay: Inhibition of mTORC2 in human PC3 cells xenografted mouse assessed as reduction of phosphorylated Akt level at 12.5 to 100 mg/kg, po after 6 hrs; format: functional, organism-based; settings: PC-3
How it was run: (§3)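 NCI-PC3 s.c. xenografts in female NCR.nude mice grown to about 500 mm3, then randomized (n = 4). Oral suspension in 0.5% methylcellulose/0.2% Tween 80. Tumors were lysed, normalized by BCA assay, and loaded at 20 µg/well. pAkt Ser473 and total Akt were measured in duplex on Meso Scale electrochemiluminescence in duplicate per mouse, relative to time-matched vehicle mean.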

[4] = target: T1, Phosphatidylinositol 4,5-bisphosphate 3-kinase catalytic subunit delta isoform (Homo sapiens) (UniProt O00329); assay: Inhibition of PI3Kdelta at 1 uM
T1 sequence (whole entry): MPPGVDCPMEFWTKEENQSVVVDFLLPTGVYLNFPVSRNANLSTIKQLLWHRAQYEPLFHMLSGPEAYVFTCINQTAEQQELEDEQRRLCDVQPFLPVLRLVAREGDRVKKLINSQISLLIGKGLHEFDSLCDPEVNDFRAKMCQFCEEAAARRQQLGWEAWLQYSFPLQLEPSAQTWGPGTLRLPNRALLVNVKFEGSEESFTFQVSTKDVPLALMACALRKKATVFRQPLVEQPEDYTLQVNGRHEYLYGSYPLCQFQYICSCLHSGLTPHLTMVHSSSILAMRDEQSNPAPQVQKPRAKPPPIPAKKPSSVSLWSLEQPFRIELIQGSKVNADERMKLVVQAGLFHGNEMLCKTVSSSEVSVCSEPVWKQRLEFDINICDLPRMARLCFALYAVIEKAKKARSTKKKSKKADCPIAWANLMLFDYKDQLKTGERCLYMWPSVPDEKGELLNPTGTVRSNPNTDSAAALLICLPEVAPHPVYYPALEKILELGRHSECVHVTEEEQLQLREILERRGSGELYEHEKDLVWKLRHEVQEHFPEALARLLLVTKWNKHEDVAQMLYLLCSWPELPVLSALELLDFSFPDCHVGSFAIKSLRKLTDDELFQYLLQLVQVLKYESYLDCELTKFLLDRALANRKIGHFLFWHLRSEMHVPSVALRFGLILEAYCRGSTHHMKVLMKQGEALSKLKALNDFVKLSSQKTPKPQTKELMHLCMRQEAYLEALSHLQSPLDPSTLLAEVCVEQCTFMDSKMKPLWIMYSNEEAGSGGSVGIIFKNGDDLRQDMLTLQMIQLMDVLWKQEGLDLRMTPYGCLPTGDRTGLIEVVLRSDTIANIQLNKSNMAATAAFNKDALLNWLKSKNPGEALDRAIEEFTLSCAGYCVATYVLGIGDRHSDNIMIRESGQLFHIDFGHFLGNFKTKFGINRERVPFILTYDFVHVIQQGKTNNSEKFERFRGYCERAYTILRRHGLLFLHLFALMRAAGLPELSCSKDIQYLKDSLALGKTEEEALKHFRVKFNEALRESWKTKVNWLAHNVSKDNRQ
How it was run: (§4)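 Kinase selectivity panel of 250 kinases. Test compound at 1 µM; percent inhibition recorded for each kinase.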

Mus musculus [5] = assay: Inhibition of mTORC1 in human PC3 cells xenografted mouse assessed as reduction of phosphorylated p70S6K level at 12.5 to 100 mg/kg, po after 6 hrs; format: functional, organism-based; settings: PC-3
[6] = target: Phosphatidylinositol 4,5-bisphosphate 3-kinase catalytic subunit gamma isoform (Homo sapiens) (UniProt P48736); assay: Inhibition of PI3Kgamma at 1 uM; how it was run: as §4
Sequence of Phosphatidylinositol 4,5-bisphosphate 3-kinase catalytic subunit gamma isoform (Homo sapiens) (P48736 whole entry, looked up, canonical isoform): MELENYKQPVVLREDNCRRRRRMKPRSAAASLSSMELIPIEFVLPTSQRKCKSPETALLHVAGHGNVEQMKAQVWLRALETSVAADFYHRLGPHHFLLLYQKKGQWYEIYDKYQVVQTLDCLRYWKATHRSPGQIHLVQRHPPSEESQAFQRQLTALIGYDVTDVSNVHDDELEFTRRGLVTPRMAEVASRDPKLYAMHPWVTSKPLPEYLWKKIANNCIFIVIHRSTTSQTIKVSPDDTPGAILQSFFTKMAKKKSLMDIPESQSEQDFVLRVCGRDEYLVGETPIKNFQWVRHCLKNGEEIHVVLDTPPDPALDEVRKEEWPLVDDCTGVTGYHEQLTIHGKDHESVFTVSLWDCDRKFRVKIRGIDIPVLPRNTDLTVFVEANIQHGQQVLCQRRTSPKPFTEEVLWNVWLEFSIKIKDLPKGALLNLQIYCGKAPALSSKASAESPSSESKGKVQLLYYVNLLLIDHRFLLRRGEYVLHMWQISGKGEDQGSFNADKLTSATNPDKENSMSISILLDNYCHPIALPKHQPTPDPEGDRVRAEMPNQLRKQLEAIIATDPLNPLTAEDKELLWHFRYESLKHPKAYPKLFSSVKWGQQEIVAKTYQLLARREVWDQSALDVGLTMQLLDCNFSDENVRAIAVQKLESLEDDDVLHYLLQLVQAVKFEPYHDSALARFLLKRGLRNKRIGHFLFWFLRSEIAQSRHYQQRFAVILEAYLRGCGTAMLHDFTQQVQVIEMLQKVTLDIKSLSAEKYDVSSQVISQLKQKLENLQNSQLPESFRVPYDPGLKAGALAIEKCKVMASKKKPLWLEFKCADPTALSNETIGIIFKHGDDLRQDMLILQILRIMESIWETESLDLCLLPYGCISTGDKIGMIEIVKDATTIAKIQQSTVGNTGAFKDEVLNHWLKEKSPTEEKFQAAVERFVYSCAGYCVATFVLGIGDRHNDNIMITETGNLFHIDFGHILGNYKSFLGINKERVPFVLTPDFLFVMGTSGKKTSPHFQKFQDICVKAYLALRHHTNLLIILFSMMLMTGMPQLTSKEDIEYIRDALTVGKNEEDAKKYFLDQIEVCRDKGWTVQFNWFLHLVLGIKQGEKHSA

[7] = target: Phosphatidylinositol 4,5-bisphosphate 3-kinase catalytic subunit alpha isoform (Homo sapiens) (UniProt P42336); assay: Inhibition of PI3Kalpha at 1 uM; how it was run: as §4
Sequence of Phosphatidylinositol 4,5-bisphosphate 3-kinase catalytic subunit alpha isoform (Homo sapiens) (P42336 whole entry, canonical isoform): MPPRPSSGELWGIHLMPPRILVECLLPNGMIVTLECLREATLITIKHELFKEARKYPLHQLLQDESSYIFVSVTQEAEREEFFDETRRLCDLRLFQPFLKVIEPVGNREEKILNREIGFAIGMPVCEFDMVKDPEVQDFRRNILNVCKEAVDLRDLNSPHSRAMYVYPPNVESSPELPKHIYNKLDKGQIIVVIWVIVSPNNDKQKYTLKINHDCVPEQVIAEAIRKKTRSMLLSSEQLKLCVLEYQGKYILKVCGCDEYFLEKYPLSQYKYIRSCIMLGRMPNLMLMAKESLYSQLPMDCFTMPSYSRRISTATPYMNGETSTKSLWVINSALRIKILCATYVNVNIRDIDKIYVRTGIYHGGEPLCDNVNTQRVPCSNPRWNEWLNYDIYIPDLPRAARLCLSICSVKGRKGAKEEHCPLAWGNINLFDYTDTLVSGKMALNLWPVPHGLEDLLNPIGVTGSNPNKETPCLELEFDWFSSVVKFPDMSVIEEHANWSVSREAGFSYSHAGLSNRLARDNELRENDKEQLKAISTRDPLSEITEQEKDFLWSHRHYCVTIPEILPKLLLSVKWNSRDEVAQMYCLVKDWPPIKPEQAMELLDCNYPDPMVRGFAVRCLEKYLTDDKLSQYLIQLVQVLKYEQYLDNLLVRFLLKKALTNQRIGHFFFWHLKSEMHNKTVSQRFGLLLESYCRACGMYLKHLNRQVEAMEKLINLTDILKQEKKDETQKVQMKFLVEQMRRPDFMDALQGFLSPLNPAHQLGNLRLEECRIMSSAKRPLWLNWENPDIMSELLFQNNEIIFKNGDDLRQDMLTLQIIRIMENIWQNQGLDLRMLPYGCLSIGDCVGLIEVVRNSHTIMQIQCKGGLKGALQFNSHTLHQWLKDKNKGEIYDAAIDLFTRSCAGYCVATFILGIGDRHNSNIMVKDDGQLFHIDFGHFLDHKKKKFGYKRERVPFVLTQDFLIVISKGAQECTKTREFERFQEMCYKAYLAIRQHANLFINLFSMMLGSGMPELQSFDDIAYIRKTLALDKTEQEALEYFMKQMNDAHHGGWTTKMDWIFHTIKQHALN

[8] = Oral bioavailability in mouse at 5 mg/kg; format: ADME, organism-based; settings: in vivo
[9] = AUC in mouse at 5 mg/kg, po; format: ADME, organism-based; set-up: dose 5 mg/kg, route oral; settings: plasma
[10] = Half life in mouse at 1 mg/kg, iv; format: ADME, organism-based; set-up: dose 1 mg/kg, route intravenous; settings: in vivo
[11] = Volume of distribution at steady state in mouse at 1 mg/kg, iv; format: ADME, organism-based; set-up: dose 1 mg/kg, route intravenous; settings: in vivo, read-out: Vdss
[12] = Clearance in mouse at 1 mg/kg, iv; format: ADME, organism-based; set-up: dose 1 mg/kg, route intravenous; settings: in vivo
[13] = Plasma protein binding in mouse; format: ADME, cell-free; settings: read-out: PPB (converted)
[14] = Plasma protein binding in human; format: ADME, cell-free; settings: read-out: PPB (converted)
[15] = Plasma protein binding in rat; format: ADME, cell-free; settings: read-out: PPB (converted)
[16] = Clearance in mouse liver microsomes; format: ADME, Microsome
How it was run: (§5)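 Hepatic clearance (Clhep) predicted from incubation with human, rat or mouse liver microsomes.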

[17] = Clearance in rat liver microsomes; format: ADME, Microsome; how it was run: as §5
[18] = Clearance in human liver microsomes; format: ADME, Microsome; how it was run: as §5
Cytochrome P450 2C19 = Cytochrome P450 2C19 (Homo sapiens, UniProt P33261); assay: Inhibition of CYP2C19-mediated mephenytoin metabolism; format: ADME; settings: recombinant enzyme
Sequence of Cytochrome P450 2C19 (P33261 whole entry): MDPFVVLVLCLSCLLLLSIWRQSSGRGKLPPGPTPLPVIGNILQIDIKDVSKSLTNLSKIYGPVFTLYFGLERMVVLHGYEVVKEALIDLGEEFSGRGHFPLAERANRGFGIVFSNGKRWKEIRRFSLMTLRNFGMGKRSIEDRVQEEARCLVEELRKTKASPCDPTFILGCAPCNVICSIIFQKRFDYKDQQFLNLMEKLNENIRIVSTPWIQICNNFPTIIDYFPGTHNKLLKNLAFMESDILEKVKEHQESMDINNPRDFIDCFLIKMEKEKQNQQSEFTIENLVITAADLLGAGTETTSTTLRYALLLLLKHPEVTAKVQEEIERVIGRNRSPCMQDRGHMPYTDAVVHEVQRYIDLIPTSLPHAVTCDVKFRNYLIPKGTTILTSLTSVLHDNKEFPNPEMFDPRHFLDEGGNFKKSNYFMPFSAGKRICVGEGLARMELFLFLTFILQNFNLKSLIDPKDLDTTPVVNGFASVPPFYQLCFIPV

Cytochrome P450 1A2 = target: T2, Cytochrome P450 1A2 (Homo sapiens, UniProt P05177); assay: Inhibition of CYP1A2-mediated phenacetin metabolism; format: ADME; settings: recombinant enzyme
T2 sequence (P05177 whole entry): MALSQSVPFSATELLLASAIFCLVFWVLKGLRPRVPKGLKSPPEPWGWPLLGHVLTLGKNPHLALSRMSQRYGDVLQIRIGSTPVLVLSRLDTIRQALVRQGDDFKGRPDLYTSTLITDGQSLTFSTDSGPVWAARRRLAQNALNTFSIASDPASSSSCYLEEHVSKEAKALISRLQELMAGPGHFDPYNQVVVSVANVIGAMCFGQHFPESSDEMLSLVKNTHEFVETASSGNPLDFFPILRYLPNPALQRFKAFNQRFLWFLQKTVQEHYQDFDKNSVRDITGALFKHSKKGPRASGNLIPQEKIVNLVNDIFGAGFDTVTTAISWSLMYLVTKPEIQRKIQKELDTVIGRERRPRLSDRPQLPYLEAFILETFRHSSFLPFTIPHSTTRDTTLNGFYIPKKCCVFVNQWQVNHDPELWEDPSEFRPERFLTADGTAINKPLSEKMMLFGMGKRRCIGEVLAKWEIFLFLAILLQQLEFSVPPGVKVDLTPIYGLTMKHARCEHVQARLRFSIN

Cytochrome P450 2C9 = Cytochrome P450 2C9 (Homo sapiens, UniProt P11712); assay: Inhibition of CYP2C9-mediated warfarin metabolism; format: ADME; settings: recombinant enzyme
Sequence of Cytochrome P450 2C9 (P11712 whole entry): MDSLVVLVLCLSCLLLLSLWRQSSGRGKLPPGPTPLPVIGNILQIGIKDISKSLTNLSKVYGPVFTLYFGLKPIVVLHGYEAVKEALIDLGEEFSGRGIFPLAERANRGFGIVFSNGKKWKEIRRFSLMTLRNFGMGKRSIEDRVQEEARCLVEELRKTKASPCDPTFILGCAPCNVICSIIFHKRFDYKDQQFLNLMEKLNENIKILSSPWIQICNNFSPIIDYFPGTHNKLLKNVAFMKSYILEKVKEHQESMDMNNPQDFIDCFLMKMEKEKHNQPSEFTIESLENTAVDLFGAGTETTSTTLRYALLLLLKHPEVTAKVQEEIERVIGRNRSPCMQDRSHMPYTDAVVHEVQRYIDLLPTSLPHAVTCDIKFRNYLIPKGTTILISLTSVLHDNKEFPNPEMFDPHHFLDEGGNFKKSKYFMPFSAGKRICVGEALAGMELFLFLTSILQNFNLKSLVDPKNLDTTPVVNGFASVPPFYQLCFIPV

Cytochrome P450 2D6 = Cytochrome P450 2D6 (Homo sapiens, UniProt P10635); assay: Inhibition of CYP2D6-mediated dextromethorphan metabolism; format: ADME; settings: recombinant enzyme
Sequence of Cytochrome P450 2D6 (P10635 whole entry): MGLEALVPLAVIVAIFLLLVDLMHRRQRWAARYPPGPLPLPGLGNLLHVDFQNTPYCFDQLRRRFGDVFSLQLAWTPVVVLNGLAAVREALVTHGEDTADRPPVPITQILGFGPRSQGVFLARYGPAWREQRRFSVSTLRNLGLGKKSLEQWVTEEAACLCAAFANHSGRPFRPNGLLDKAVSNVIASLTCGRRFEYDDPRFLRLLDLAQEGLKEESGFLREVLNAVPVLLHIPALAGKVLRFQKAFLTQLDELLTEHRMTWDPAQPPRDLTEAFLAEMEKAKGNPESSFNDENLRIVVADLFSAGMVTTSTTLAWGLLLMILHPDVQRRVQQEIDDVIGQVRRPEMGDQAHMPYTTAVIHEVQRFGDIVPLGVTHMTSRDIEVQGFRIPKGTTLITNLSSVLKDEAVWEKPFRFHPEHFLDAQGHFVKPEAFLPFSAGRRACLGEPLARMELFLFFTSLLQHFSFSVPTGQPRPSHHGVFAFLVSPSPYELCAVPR

Cytochrome P450 3A4 = Cytochrome P450 3A4 (Homo sapiens, UniProt P08684); assay: Inhibition of CYP3A4-mediated midazolam and testosterone metabolism; format: ADME; settings: recombinant enzyme
Sequence of Cytochrome P450 3A4 (P08684 whole entry): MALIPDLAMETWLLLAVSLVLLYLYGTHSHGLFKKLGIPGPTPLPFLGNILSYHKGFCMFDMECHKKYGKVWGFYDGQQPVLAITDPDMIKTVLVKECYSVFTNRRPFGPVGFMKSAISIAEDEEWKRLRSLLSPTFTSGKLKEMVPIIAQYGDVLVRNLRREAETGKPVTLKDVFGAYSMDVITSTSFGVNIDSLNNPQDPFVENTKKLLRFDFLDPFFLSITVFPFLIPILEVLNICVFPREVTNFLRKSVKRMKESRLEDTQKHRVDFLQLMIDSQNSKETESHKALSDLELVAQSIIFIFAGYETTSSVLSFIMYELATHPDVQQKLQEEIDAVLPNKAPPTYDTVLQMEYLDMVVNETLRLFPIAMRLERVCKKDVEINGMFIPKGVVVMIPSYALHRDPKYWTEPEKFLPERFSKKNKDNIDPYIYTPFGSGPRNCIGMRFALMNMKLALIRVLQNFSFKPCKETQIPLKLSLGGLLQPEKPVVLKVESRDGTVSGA

PC-3 [19] = assay: Cytotoxicity against human pTEN deficient PC3 after 3 days; format: functional, cell-based; settings: PC-3, 72 h
[20] = target: Serine/threonine-protein kinase mTOR (Homo sapiens, UniProt P42345); assay: Inhibition of human recombinant mTOR by FRET assay
[21] = Inhibition of mTORC2 in human pTEN deficient NCI-PC3 cells assessed as reduction of Akt phosphorylation at Ser473; format: cell-based
PC-3 [22] = assay: Antitumor activity against human PC3 cells xenografted mouse assessed as tumor growth inhibition at 10 mg/kg, po qd for 14 days; format: functional, organism-based; set-up: dose 10 mg/kg; how it was run: as §1
Mus musculus [23] = assay: Inhibition of mTORC2 in human U87 cells xenografted mouse assessed as reduction of phosphorylated Akt level at 10 mg/kg, po after 24 hrs; format: functional, organism-based; set-up: dose 10 mg/kg; settings: U-87MG ATCC
How it was run: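 U87 glioma (PTEN-deficient) tumor-bearing mice, four per compound and time point. Tumor and blood were sampled over 24 h. Phospho-Akt was measured in duplicate samples per mouse and expressed relative to time-matched vehicle controls; mean ± one SD.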

Mus musculus [24] = assay: Inhibition of mTORC1 in human U87 cells xenografted mouse assessed as reduction of phosphorylated p70S6K level at 10 mg/kg, po after 24 hrs; format: functional, organism-based; set-up: dose 10 mg/kg; settings: U-87MG ATCC
PC-3 [25] = assay: Antitumor activity against human PC3 cells xenografted mouse assessed as tumor growth inhibition at […] to 100 mg/kg, po bid for 14 days; format: functional, organism-based; how it was run: as §2
PC-3 [26] = assay: Antitumor activity against human PC3 cells xenografted mouse assessed as tumor growth inhibition at 50 mg/kg, po qd for 14 days; format: functional, organism-based; set-up: dose 50 mg/kg; how it was run: as §2
Mus musculus [27] = assay: Toxicity in human PC3 cells xenografted mouse assessed as reduction of body weight at 200 mg/kg, po qd for 14 days; format: organism-based, PC-3; set-up: dose 200 mg/kg, route oral; scale not given: the % may be the effect or the level left; settings: in vivo, 336 h
How it was run: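 Same PC3 s.c. xenograft in nude mice with QD oral dosing, 5 animals per group. Body weight was measured twice weekly; loss above 10% is the protocol limit for tolerated doses and triggers a dosing holiday.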

[28] = Cytotoxicity against human MCF7/neo expressing HER2 after 3 days; format: functional
Mus musculus [29] = species on record: Mus musculus; settings: U-87MG ATCC, 100 mg/kg
Mus musculus [30] = species on record: Mus musculus; settings: U-87MG ATCC, 100 mg/kg; remark: listed apart in the source
Mus musculus [31] = species on record: Mus musculus; settings: PC-3, 25 to 100 mg/kg
Mus musculus [32] = species on record: Mus musculus; settings: PC-3, 25 to 100 mg/kg; remark: listed apart in the source
Mus musculus [33] = assay: Inhibition of mTORC2 in human PC3 cells xenografted mouse assessed as reduction of phosphorylated Akt level at 10 mg/kg, po after 6 hrs; format: functional, organism-based; set-up: dose 10 mg/kg; settings: PC-3; how it was run: as §3
Mus musculus [34] = assay: Inhibition of mTORC1 in human PC3 cells xenografted mouse assessed as reduction of phosphorylated p70S6K level at 10 mg/kg, po after 6 hrs; format: functional, organism-based; set-up: dose 10 mg/kg; settings: PC-3

Compound | TGI (PC-3 [2]) | bioavailability [8] [%] | AUC [9] [µM·h] | half-life [10] [h] | Vd [11] [L/kg] | clearance [12] [mL/min/kg] | fraction unbound [13] | fraction unbound [14] | fraction unbound [15] | CLhep predicted [16] [mL/min/kg] | CLhep predicted [17] [mL/min/kg] | CLhep predicted [18] [mL/min/kg] | inhibition (INH) (Cytochrome P450 2C19) | inhibition (INH) (Cytochrome P450 1A2) | inhibition (INH) (Cytochrome P450 2C9) | inhibition (INH) (Cytochrome P450 2D6) | inhibition (INH) (Cytochrome P450 3A4) | IC50 (PC-3 [19]) [nM] | IC50 [21] [nM] | also measured
CCNC(=O)Nc1ccc(-c2nc3c(c(N4CCOCC4)n2)CCN(c2ncccn2)C3)cc1 | Active | 70 | 5.7 | 0.7 | 1.1 | 22 | 0.01 | 0.02 | 0.01 | 40 | 31 | 13 | Not Active | Not Active | Not Active | Not Active | Not Active | 290 | 25 | Activity (Mus musculus [1]): > 10%; inhibition (Mus musculus [3]): Active; inhibition [4]: 50%; inhibition (Mus musculus [5]): Active; inhibition [6]: 50%; inhibition [7]: 50%; Ki [20]: 5.5 nM
CO[C@H]1C[C@@H]2CC[C@@H](C)[C@@](O)(O2)C(=O)C(=O)N2CCCC[C@H]2C(=O)O[C@H]([C@H](C)C[C@@H]2CC[C@@H](O)[C@H](OC)C2)CC(=O)[C@H](C)/C=C(\C)[C@@H](O)[C@@H](OC)C(=O)[C@H](C)C[C@H](C)/C=C/C=C/C=C/1C | – | – | – | – | – | – | – | – | – | – | – | – | – | – | – | – | – | – | – | TGI (PC-3 [22]): Active; inhibition (Mus musculus [23]): inactive; inhibition (Mus musculus [24]): Active
CCNC(=O)Nc1ccc(-c2nc3c(c(N4CCOC[C@@H]4C)n2)CCN(c2ncccn2)C3)cc1 | Active | 42 | 2 | 1.7 | 1.2 | 36 | 0.01 | 0.02 | 0.03 | 61 | 33 | 15 | Not Active | Not Active | Not Active | Not Active | Not Active | 150 | 3.3 | TGI (PC-3 [25]): Active; TGI (PC-3 [26]): Active; Activity (Mus musculus [27]): 10%; IC50 [28]: 57 nM; inhibition (Mus musculus [29]): inactive; inhibition (Mus musculus [30]): inactive; inhibition (Mus musculus [31]): Active; inhibition (Mus musculus [32]): Active
Cc1c(CN2CCN(C(=O)[C@H](C)O)CC2)sc2c(N3CCOCC3)nc(-c3cnc(N)nc3)nc12 | – | – | – | – | – | – | – | – | – | – | – | – | – | – | – | – | – | – | – | inhibition (Mus musculus [33]): Active; inhibition (Mus musculus [34]): Active
